Experimental data collected from several papers.
Each line is one published result; the experiments were not run side by side.
BCHE: Cholinesterase (BCHE, Homo sapiens, UniProt P06276)
MC4R: Melanocortin receptor 4 (MC4R, Homo sapiens, UniProt P32245)

Compound | target | assay | setting | inhibition [%]
C=CCn1c2cc(OC(=O)CCCCN3CCN(Cc4ccccc4)CC3)ccc2c2ccnc(C)c21 | BCHE | enzyme activity, inhibitor, Ellman | 1 µM | 38.5
C#Cc1n[nH]c2c(-c3cn([C@@H](C)c4ccccn4)c(=O)[nH]c3=O)cc(F)cc12 | Fibroblast growth factor receptor 1 (FGFR1, Homo sapiens, UniProt P11362) | enzyme activity, inhibitor | 0.1 µM | 5.4
O=C(Nc1cccnn1)N1CCN([C@@H]2CCOc3cc(C(F)(F)F)ccc32)CC1 | Somatostatin receptor type 1 (SSTR1, Homo sapiens, UniProt P30872) | cell-free assay | 20 µM | 10
C=CCn1c2cc(OC(=O)CCCCN3CCN(Cc4ccccc4Cl)CC3)ccc2c2ccnc(C)c21 | BCHE | enzyme activity, inhibitor, Ellman | 1 µM | 46.1
COc1ccc(S(=O)(=O)N2CCCCC2)cc1C | MC4R | ligand displacement, radioligand | 10 µM | < 30
C#Cc1n[nH]c2c(-c3cn([C@@H](C)c4ccccc4)c(=O)[nH]c3=O)cc(F)cc12 | Fibroblast growth factor receptor 1 (FGFR1, Homo sapiens, UniProt P11362, V561M) | enzyme activity, inhibitor | 0.1 µM | -4.7
C=CCn1c2cc(OC(=O)CCCCN3CCN(Cc4cccc(C(F)(F)F)c4)CC3)ccc2c2ccnc(C)c21 | BCHE | enzyme activity, inhibitor, Ellman | 1 µM | 40.2
CC(C)C[C@H](NC(=O)[C@H](Cc1ccccc1)NC(=O)c1cnccn1)B(O)O | Plasma kallikrein (KLKB1, Homo sapiens, UniProt P03952) | enzyme activity, inhibitor | 33 µM | 94.2
Cn1cc(-c2cc(F)cc(N3CCn4c(cc5c4CCCC5)C3=O)c2CO)cc(Nc2ccc(N3CCN(C4COC4)CC3)cn2)c1=O | Tyrosine-protein kinase Fgr (FGR, Homo sapiens, UniProt P09769) | enzyme activity, inhibitor | 0.1 µM | 40
COc1ccc2c(c1)[nH]c1c(C)nccc12 | DNA dC->dU-editing enzyme APOBEC-3B (Homo sapiens, UniProt Q9UH17) | enzyme activity, inhibitor, fluorescence | 100 µM | 53.6
CN(CCN1CCC(OC(=O)Nc2ccccc2-c2ccccc2)CC1)C(=O)c1ccc(CN2CCC(C(N)=O)CC2)cc1 | MC4R | ligand displacement, radioligand | 1 µM | 1
C=CCn1c2cc(OC(=O)CCCCCCN3CCN(Cc4ccccc4)CC3)ccc2c2ccnc(C)c21 | BCHE | enzyme activity, inhibitor, Ellman | 1 µM | 36.8
[C-]#[O+] | Catalase (CAT, Bos taurus, UniProt P00432) | enzyme activity, inhibitor | 1 mM | 70
